In ChEMBL document CHEMBL1221391, “Identification of novel antitubercular compounds through hybrid virtual screening approach” (Bioorg Med Chem, 2010):
In brackets after ≈: the same amount, converted by molar mass.

Tested on: Mycobacterium tuberculosis
Assay: Antitubercular activity against Mycobacterium tuberculosis H37Rv after 7 days
Type: functional, organism-based
Settings: 168 h
How it was run: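 MABA in 7H9 broth with 0.2% glycerol, 1.0 g/l Casitone, 10% OADC and 0.05% Tween 80, grown to OD600 0.4. Culture diluted 1:50 to give 2 × 10^5 CFU/ml. Twofold serial dilutions made from DMSO stock. Incubated 37 °C for 7 days, then alamar blue added and read after 24 h. MIC is the lowest concentration preventing the blue-to-pink change. Rifampicin reference.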

Row | SMILES | MIC [µM] | IC50 [nM]
1 | O=[N+]([O-])c1ccc(Oc2cc(C(F)(F)F)ccc2Cl)cc1O | 384 (≈ 128 µg/mL) | 
2 | Cc1oc(-c2ccccc2)nc1CN1CCN(C(=O)c2ccccc2)CC1 | 187 (≈ 67.8 µg/mL) | 
3 | O=C(c1ccc(F)cc1)N1CCN(C2c3ccccc3-c3ccccc32)CC1 | 85.9 (≈ 32 µg/mL) | 
4 | Oc1cc(CCCc2ccccc2)ccc1Oc1ccc(Cl)cc1Cl | 50 (≈ 18.7 µg/mL) | 50
5 | O=C1c2ccc(Oc3cccc([N+](=O)[O-])c3)cc2C(=O)N1c1ccccc1O | 85 (≈ 32 µg/mL) | 
6 | Cc1ccc(C(=O)N2CCN(S(=O)(=O)c3ccccc3)CC2)cc1 | 372 (≈ 128 µg/mL) | 
7 | Cc1ccc(C(=O)N2CCN(c3cccc(Cl)c3)CC2)cc1C | > 125 | 990
8 | Cc1[nH]c2cc(C(=O)N3CCN(Cc4ccccc4)CC3)ccc2c1C | 368 (≈ 128 µg/mL) | 
9 | Cc1ccc(/N=C/c2cc(Cc3ccccc3Cl)ccc2O)c(O)c1 | 182 (≈ 64 µg/mL) | 
10 | Cc1ccc(C(=O)N2CCN(C3c4ccccc4-c4ccccc43)CC2)cc1 | > 125 | 400
11 | Cc1ccc(S(=O)(=O)N2CCN(C(=O)c3ccc(Br)cc3)CC2)cc1 | 302 (≈ 128 µg/mL) | 
12 | CCCCCCCCCCCCCCc1ccc(Oc2ccccc2)c(O)c1 | 460 (≈ 176 µg/mL) | 150
13 | CCCCCCCCc1ccc(Oc2ccccc2)c(O)c1 | 6.4 (≈ 1.91 µg/mL) | 5
14 | CN(C(=O)C1CC(=O)N(C2CCCCCC2)C1)c1cc(-c2ccccc2)c(O)c(-c2ccccc2)c1 (stereo not drawn) | > 125 | 360
15 | O=C(CCN1C(=O)c2ccccc2C1=O)N1CCN(C(c2ccccc2)c2ccccc2)CC1 | 141 (≈ 64 µg/mL) | 
16 | CCCCCc1ccc(Oc2ccccc2)c(O)c1 | 3.5 (≈ 0.897 µg/mL) | 17
17 | O=C(NCc1ccc(F)cc1)C1CC(=O)N(C2CCCCCCC2)C1 (stereo not drawn) | 369 (≈ 128 µg/mL) | 
18 | S=C(c1ccc(Br)cc1)N1CCN(Cc2ccccc2)CC1 | 85.2 (≈ 32 µg/mL) | 
19 | O=C(Nc1ccc(C(F)(F)F)cc1)NC1CC(=O)N(C2CCCC2)C1 (stereo not drawn) | 180 (≈ 64 µg/mL) | 
20 | CCc1ccc(C(=O)Oc2cccnc2)cc1 | 563 (≈ 128 µg/mL) | 
21 | Oc1cc(Cc2ccccc2)ccc1Oc1ccc(Cl)cc1Cl | 27 (≈ 9.32 µg/mL) | 51

Row | SMILES | MIC [µM] | IC50 [nM]
22 | CCCCCc1ccc(OC(=O)c2ccc(Cl)cc2)cc1 | 106 (≈ 32 µg/mL) | 
23 | O=C(c1cccs1)N1CCN(C2c3ccccc3-c3ccccc32)CC1 | 355 (≈ 128 µg/mL) | 
24 | CO[C@H]1/C=C/O[C@@]2(C)Oc3c(C)c(O)c4c(O)c(c(/C=N/N5CCN(C)CC5)c(O)c4c3C2=O)NC(=O)/C(C)=C\C=C\[C@H](C)[C@H](O)[C@@H](C)[C@@H](O)[C@@H](C)[C@H](OC(C)=O)[C@@H]1C [RIFAMPIN] | 0.01 (≈ 0.00823 µg/mL) | 
25 | CCc1ccc(O)c(/N=C/c2cc(Cl)cc(Cl)c2O)c1 | 206 (≈ 64 µg/mL) | 
26 | CN(Cc1c2ccccc2cc2ccccc12)C(=O)C1CC(=O)N(C2CCCCCCC2)C1 (stereo not drawn) | 62.5 (≈ 27.7 µg/mL) | 320
27 | COc1cccc(CNC(=O)CN2CCCN(Cc3ccc(Cl)cc3)S2(=O)=O)c1 | 146 (≈ 64 µg/mL) | 
28 | CC(C)Cc1ccc(Oc2ccc(Cl)cc2Cl)c(O)c1 | 60 (≈ 18.7 µg/mL) | 96
29 | O=C(C1CC(=O)N(C2CCCC2)C1)N1CCC(Cc2ccccc2)CC1 (stereo not drawn) | 361 (≈ 128 µg/mL) | 
30 | O=C(c1ccccc1)N1CCN(C2c3ccccc3-c3ccccc32)CC1 | > 125 | 90
31 | Oc1cc(CCc2ccccc2)ccc1Oc1ccc(Cl)cc1Cl | 52 (≈ 18.7 µg/mL) | 21
32 | O=C(Nc1cc(Br)cc(C(F)(F)F)c1)C1CC(=O)N(C2CCCCC2)C1 (stereo not drawn) | 62.5 (≈ 27.1 µg/mL) | 850
33 | O=C(Nc1ccccc1O)c1ccc(Oc2ccc([N+](=O)[O-])cc2)cc1 | 5.7 (≈ 2 µg/mL) | 
34 | Cc1ccc(NC(=O)C2CC(=O)N(CCc3c[nH]c4ccc(Cl)cc34)C2)cc1 (stereo not drawn) | 80.8 (≈ 32 µg/mL) | 
35 | CCCCc1ccc(Oc2ccc(Cl)cc2Cl)c(O)c1 | 30 (≈ 9.34 µg/mL) | 91
36 | Cc1ccc(C(=O)CC(=O)c2ccc(Cl)cc2)c(O)c1 | 13.8 (≈ 4 µg/mL) | 
37 | CCCCCCCc1ccc(C(=O)Oc2ccc([N+](=O)[O-])cc2)cc1 | 187 (≈ 64 µg/mL) | 
38 | CN(Cc1c2ccccc2cc2ccccc12)C(=O)C1CC(=O)N(C2CC3CCC2C3)C1 (stereo not drawn) | 125 (≈ 53.3 µg/mL) | 460
39 | Cc1ccc(OC(=O)c2ccc(Cl)cc2)cc1 | 259 (≈ 64 µg/mL) | 
40 | CCCCCCc1ccc(Oc2ccccc2)c(O)c1 | 7.8 (≈ 2.11 µg/mL) | 11
41 | Oc1cccc(Oc2c(F)c(F)nc(F)c2F)c1 | 247 (≈ 64 µg/mL) | 
42 | CCCCCCc1ccc(C(=O)Oc2ccc(Cl)cc2)cc1 | 202 (≈ 64 µg/mL) | 
